# PubChem BioAssay AID463073 (The Scripps Research Institute Molecular Screening Center, 2010)
# The campaign covered roughly 2,000 compounds. About 10 (0.5%) were called active. Only a selection was taken, and actives are over-represented in it overall. A number with no mark means an inactive call.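 The calls were made as follows: active = inhibition above 30%; inactive = the rest.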
# Target: Protein-arginine deiminase type-4 (Homo sapiens) (UniProt Q9UM07)
# Assay: human PAD4 inhibitors, primary screen, biochemical, fluorescence polarization (AID 463073);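 also: 0% = PAD4 with DMSO and 100% = wells lacking PAD4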
# Conditions: recombinant PAD4, RFA probe fluorescence polarization; at 5 µM; stronger effect = higher value
# How it was run: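 System: recombinant PAD4. Amount: PAD4 at 2 µM in dispensed buffer, before additions. Doses: single 5 µM final compound concentration. Timing: 30 min 25 °C preincubation, 5 h 37 °C labeling. Benchmarks: wells lacking PAD4 as full-inhibition control. Repeats: single well per compound. Measured by: FP, ex 525 nm, em 598 nm.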
# Protein-arginine deiminase type-4 (Homo sapiens), sequence (Q9UM07 whole entry, looked up): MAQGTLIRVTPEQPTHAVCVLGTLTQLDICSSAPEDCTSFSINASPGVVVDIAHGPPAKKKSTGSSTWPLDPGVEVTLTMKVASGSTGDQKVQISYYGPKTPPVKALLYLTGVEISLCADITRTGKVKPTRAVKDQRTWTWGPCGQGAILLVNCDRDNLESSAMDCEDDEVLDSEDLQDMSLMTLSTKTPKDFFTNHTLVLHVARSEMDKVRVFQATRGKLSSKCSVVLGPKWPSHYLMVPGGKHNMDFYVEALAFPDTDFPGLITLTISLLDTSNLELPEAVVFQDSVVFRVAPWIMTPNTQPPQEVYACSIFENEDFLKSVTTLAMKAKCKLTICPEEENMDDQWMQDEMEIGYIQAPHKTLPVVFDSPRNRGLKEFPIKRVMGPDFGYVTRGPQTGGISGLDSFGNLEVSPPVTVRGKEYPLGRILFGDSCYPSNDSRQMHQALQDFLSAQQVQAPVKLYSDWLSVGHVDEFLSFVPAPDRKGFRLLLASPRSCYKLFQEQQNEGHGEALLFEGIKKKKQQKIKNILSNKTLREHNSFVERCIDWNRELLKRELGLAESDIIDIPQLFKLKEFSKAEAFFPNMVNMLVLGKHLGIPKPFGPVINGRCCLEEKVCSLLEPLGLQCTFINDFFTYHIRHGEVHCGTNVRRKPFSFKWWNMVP
row,Structure (SMILES),inhibition
1,O=Cc1cn(Cc2ccc(F)cc2)c2ccccc12,0.18%
2,C[C@]12CCC(=O)C=C1CC[C@@H]1[C@@H]2C(=O)C[C@]2(C)C(=O)CC[C@@H]12,3.91%
3,O=C1C=Cc2ccccc2C1=O,6.7%
4,COc1ccc(Cc2nccc3cc(OC)c(OC)cc23)cc1OC,74.4% (active)
5,C[C@H]1CCCC(=O)CCC/C=C/c2cc(O)cc(O)c2C(=O)O1,0.58%
6,CN1C2CCC1CC(OC(=O)CCN1CCCC1)C2 (stereo not given),0.67%
7,CC(C)[C@@]1(NC(=O)[C@@H]2C[C@@H]3c4cccc5[nH]cc(c45)C[C@H]3N(C)C2)O[C@@]2(O)[C@@H]3CCCN3C(=O)[C@H](Cc3ccccc3)N2C1=O,4.69%
8,CC1CCC[C@H](O)CCCCCc2cc(O)cc(O)c2C(=O)O1 (stereo not given in full),2.98%
9,C[C@H]1CC[C@@]2(C)[C@@H](CC[C@@H]3[C@@H]2CC[C@]2(C)[C@@H](O)CC[C@@H]32)C1,5.74%
10,O=C1C(=O)c2ccccc2-c2ccccc21,94.3% (active)
